Screens as filed in PubChem.
Shown are actives, neighbours in structure and some others; about 6.8% of the full set was active somewhere.
HSF1 inhib: HSF1 inhibition; NIH3T3-HGL HSE-luciferase, MG132-induced, luminescence 8 h; stronger effect = lower value; activity change, negative = inhibition, % at 7.5 µM (by protocol); actives 0.77% (n = 300,000); AID 2098;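 active = more than half of replicate wells show activity change below -50%, luminescence cut by over half; inconclusive = some wells, but at most half, below -50%; inactive = no replicate well below -50%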;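 note: luciferase reports HSF-1 transcriptional activity via heat shock element; 0% = median of DMSO wells and -100% = zero luminescence signal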
core dimer inh: HCV core protein dimerization inhibition | TR-FRET GST/Flag-core106 dimerization, 1536-well | inhibition, % at 5 µM | actives 0.33% (n = 300,000) | AID 1899;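 active = inhibition above the mean of all tested compounds plus 3 SD, set per screening campaign, cut at about 45% in these data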
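Assay system: GST-tagged and Flag-tagged HCV core protein residues 1-106 / Times: compound-protein-antibody incubation 4 h at 22.5 °C / Signal: time-resolved FRET, ex 340 nm, em 617 and 671 nm / Evaluation: % inhibition based on acceptor/donor emission ratio / Benchmarks: wells lacking GST-core106 and wells with excess unlabelled core106 / Repeats: singlicate, one well per compound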
ALR H2O2 inh: inhibitors of human sulfhydryl oxidase ALR; purified ALR, DTT oxidation, H2O2 HRP-luminol luminescence; P55789; inhibition, % (test concentration not listed); actives 3.8% (n = 290,000);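 active = mean replicate inhibition above about 79%, with every replicate also reaching it, limit read from the data; inconclusive = only one of the two criteria met; inactive = mean below limit and not every replicate reaching it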
Target sequence (P55789 whole entry, looked up): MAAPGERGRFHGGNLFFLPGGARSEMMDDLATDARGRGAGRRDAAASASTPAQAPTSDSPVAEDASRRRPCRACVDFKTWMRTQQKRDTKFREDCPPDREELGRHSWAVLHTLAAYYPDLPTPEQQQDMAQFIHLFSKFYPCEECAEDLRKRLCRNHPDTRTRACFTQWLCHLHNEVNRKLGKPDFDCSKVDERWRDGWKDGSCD
HSF-1 act: increases HSF-1 driven luciferase reporter signal. actives 1.7% (n = 300,000). NIH3T3-HGL HSF-1 luciferase reporter, MG132, 8 h; 100% = twice DMSO control signal. activation, % at 9 µM;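 active = mean replicate activation of at least 50% with a set share of replicates each reaching 50%; inconclusive = only one of those two conditions met; inactive = mean below 50% and too few replicates reaching it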;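 note: 0% = median of the neutral control wells and 100% = twice that signal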
PHOSPHO1 block: inhibitors of human PHOSPHO1 phosphatase; recombinant PHOSPHO1, absorbance phosphatase assay; inhibition, % at 13.3 µM; actives 1.1% (n = 290,000); in the data active = inhibition above about 60%
Target sequence (Q8TCT1 whole entry, looked up): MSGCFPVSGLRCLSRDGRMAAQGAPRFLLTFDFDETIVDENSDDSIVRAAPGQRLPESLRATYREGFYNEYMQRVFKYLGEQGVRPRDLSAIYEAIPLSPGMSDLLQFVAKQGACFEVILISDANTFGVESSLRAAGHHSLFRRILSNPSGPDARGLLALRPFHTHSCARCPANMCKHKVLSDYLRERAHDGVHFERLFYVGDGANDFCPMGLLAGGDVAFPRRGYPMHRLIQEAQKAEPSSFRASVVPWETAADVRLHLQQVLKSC
AI-2 QS modul: modulators of Vibrio harveyi AI-2 quorum sensing system. activity change, % at 7.5 µM. actives 0.4% (n = 300,000). Vibrio harveyi JMH597 AI-2 luminescence/OD600 ratio, 9 h; stronger effect = lower value; strain lacks LuxN and CqsS sensors; 0 = neutral-control median. AID 2094; in the data active = activity change below about -75%, passing the limit was not always enough; inconclusive = no clear call, values can overlap the other calls;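 note: luminescence divided by OD600 gain over 9 h not by final OD600 alone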
The depositor's hits bear a star; ? = inconclusive; · = no result shown.

SMILES	HSF1 inhib	core dimer inh	ALR H2O2 inh	HSF-1 act	PHOSPHO1 block	AI-2 QS modul
CC(NC(=O)c1ccc(F)cc1)C(=O)NC1=NCCS1 (configuration not stated)	-4.1	-3.8	-7.6	4.4	3.5	-13.2
CC(=O)Nc1ccc(C(=O)CSc2nnc(-c3ccc(O)cc3)n2CC2CCCO2)cc1 (configuration not stated)	-6.6	0.0	24.0	-4.1	65.3*	17.0
COc1ccc(-c2cc3nnc(-c4ccccc4)nc3s2)cc1	-46.7	-2.6	93.8*	-59.4	-10.5	17.3
c1ccc(COc2ccccc2CNC2CCCC2)cc1	23.9	-1.7	3.4	58.2*	43.7	7.5
CCOC(=O)C1=NN(c2cccc(C)c2)C2(S1)SC(C(C)=O)=C(C)N2c1ccccc1 (configuration not stated)	7.1	4.7	2.4	8.9	62.5*	37.1
O=C(Nc1cccc(S(=O)(=O)N2CCOCC2)c1)c1c2c(nc3ccccc13)CCC2	15.5	74.2*	-11.8	10.7	11.2	38.9
O=C1CS/C(=N/N=C\c2ccn[nH]2)N1	3.5	-0.2	81.9*	-10.9	46.4	25.3
CCOc1ccc(NC(=O)C2CC(=O)N3CCCN=C3S2)cc1 (configuration not stated)	22.3	50.0*	-8.6	53.9*	18.9	34.1
CCOC(=O)c1cc(NCc2cccs2)ccc1N1CCOCC1	4.2	-3.0	98.7*	21.6	42.9	27.4
CC(=O)N1CCN(c2nnc(-c3ccccc3)c3ccccc23)CC1	-4.7	-0.3	1.2	-7.2	27.0	23.5
COc1ccc(C(=O)NC(=S)NNC(=O)[C@H]2C[C@@H]2c2ccccc2)cc1OC	4.6	8.4	33.7	12.1	-9.9	-9.1
CCOC(=O)C1(Cc2cccc(OC)c2)CCCN(C(=O)c2cc(C)on2)C1 (configuration not stated)	14.2	-6.4	-0.3	15.6	67.6*	3.9
CC(OC(=O)c1cccnc1Cl)C(=O)Nc1ccc2c(c1)OCO2 (configuration not stated)	·	·	-11.1	·	·	·
Cc1n[nH]c(=O)c2c(NC(=O)CSc3nn(-c4ccccc4)c(=S)s3)oc(C)c12	1.5	-4.8	99.2*	-2.9	·	3.9
Cc1cc(NC(=O)c2ccc(S(=O)(=O)N3CCOCC3)cc2)no1	-3.0	-1.3	-0.5	-10.9	16.6	25.7
CN(C)c1ccc(/C=C/c2nc3ccccc3s2)cc1	-79.5*	-6.0	·	-82.1	37.9	-4.5
Cc1cccc(-c2cccc(NC(=O)C3CCCN(C(=O)c4ocnc4C)C3)c2)c1 (configuration not stated)	15.7	-14.7	-17.6	41.4	41.4	-0.1
CC(C)(C)Nc1nc(Cl)nc(N(C#N)CN2C(=O)c3ccccc3S2(=O)=O)n1	17.1	-0.6	92.2*	14.4	-5.7	-3.1
O=C(Nc1ccccc1)C1=C[C@@H](c2ccc(C(F)(F)F)cc2)C[C@@H](OCCCCO)O1	-13.9	-11.4	-4.7	-21.8	·	27.4
O=C(O)/C=C/C(=O)Nc1ccc(C(=O)c2ccccc2)cc1	-8.5	0.9	0.6	-10.6	10.2	45.0
CCc1c(C)sc(NC(=O)c2cc(C3CC3)on2)c1C#N	-3.1	5.7	94.4*	-16.0	15.2	18.8
CC(C)C(=O)N1CCN(CCN2C(=O)c3cccc4cccc(c34)C2=O)CC1	6.9	·	·	17.1	27.3	7.9
C/C(=N\NC(=O)CSCc1ccccc1Cl)c1cc(O)ccc1O	·	2.0	98.3*	·	-11.1	19.3
CCOC(=O)c1c(N2C(=O)Nc3ccccc3N2O)sc2c1CCCCC2	5.6	16.1	95.1*	7.8	-21.1	19.2
Cc1ccccc1/C(N)=N/OC(=O)c1ccc(F)cc1	27.0	-2.8	5.8	57.8*	29.5	11.7
SMILES	HSF1 inhib	core dimer inh	ALR H2O2 inh	HSF-1 act	PHOSPHO1 block	AI-2 QS modul
CCn1c(SCC(=O)c2ccc(O)c(O)c2)nnc1-c1ccccc1OC	-1.7	1.8	98.8*	8.3	47.3	8.7
Cn1cccc1/C=C1\SC(=O)N(c2ccccc2)C1=O	23.6	1.7	-37.0	64.7*	-36.7	21.7
Cc1cccc(N2CCN(C(=O)c3cccc(N4C(=O)C5C6C=CC(C6)C5C4=O)c3)CC2C)c1 (configuration not stated)	-5.0	8.6	24.7	17.0	-1.2	16.6
NC(=O)NC(=O)COC(=O)CCCc1c[nH]c2ccccc12	0.8	-3.5	?	1.0	36.0	32.8
COc1cc(C(=O)Nc2ccc(S(=O)(=O)Nc3cc(C)nc(C)n3)cc2)cc(OC)c1OC	-6.4	-16.2	32.1	-18.2	16.1	11.9
CCCC[C@@H]1C[C@H]1[C@@H](NC(=O)c1ccco1)c1ccc(Cl)cc1	-81.8*	-5.3	·	-84.2	-13.6	17.8
Cc1nn2c(CN(C(=O)CN3CCOCC3)c3ccccc3)nnc2c2ccccc12	-56.4*	-15.2	0.6	-63.1	1.1	7.8
O=C(NCCc1ccccc1)C1(S(=O)(=O)c2ccc(Cl)cc2)CC1	-0.5	2.6	-11.8	-3.5	42.0	8.1
Cc1sc2nc(CSCC(=O)N(C)CC(=O)Nc3ccc(F)cc3)[nH]c(=O)c2c1C	24.7	1.2	99.1*	42.4	·	5.1
O=C(NCCN1CCOCC1)c1cc2sccc2n1Cc1ccc(F)cc1	2.8	-4.5	96.6*	-3.2	-2.6	-2.8
CCc1nnc(SCC(=O)Nc2ccc3c(c2)OCO3)n1CC	-3.1	13.0	15.7	-9.7	56.2	19.4
O=C(OCc1cc(=O)n2cc(Br)ccc2n1)C1COc2ccccc2O1 (configuration not stated)	-49.2	7.7	-3.3	-58.6	23.5	24.5
Cc1cc(C)cc(NC(=O)COc2coc(CN3CCc4ccccc4C3)cc2=O)c1	3.9	0.5	-0.1	10.0	·	14.0
NS(=O)(=O)c1ccc(CCNCC#Cc2ccccc2)cc1	-70.9*	-2.1	-4.6	-75.6	56.3	24.0
COc1ccc([N+](=O)[O-])cc1N(CC(=O)NC(C(C)C)C(C)C)S(C)(=O)=O	-5.0	2.8	-7.3	-14.8	40.8	37.7
COc1ccc(NC(=S)Nc2ccc(Oc3ccccc3)cc2)cc1	-64.7*	8.9	-2.0	-68.3	-9.3	12.6
CCCOc1cccc(C(=O)NCCNC(=O)c2cnccn2)c1	3.5	-3.1	-0.8	39.9	-24.5	10.3
N#CCC(=O)Nc1ccc(C(=O)OCC(=O)Nc2ccccc2Sc2ccccc2)cc1	20.6	15.4	28.0	63.3*	0.7	13.1
CN(Cc1cc(=O)n2ccsc2n1)c1ccccc1	1.8	6.7	98.3*	18.2	13.4	17.4
Cc1ccc(NCc2nc(SCC(=O)Nc3ccccc3)n[nH]2)cc1	-9.7	-14.4	0.1	-17.6	40.3	3.5
O=C(N/N=C/c1ccc([N+](=O)[O-])s1)c1ccncc1	49.8	-13.8	-28.0	60.5*	-11.4	-86.8*
